Experimental data of several laboratories.
Compare with care: the assays were run in different laboratories.
Target: Serine/threonine-protein kinase PLK4 (PLK4, Homo sapiens, UniProt O00444)
One construct used (O00444 1-970): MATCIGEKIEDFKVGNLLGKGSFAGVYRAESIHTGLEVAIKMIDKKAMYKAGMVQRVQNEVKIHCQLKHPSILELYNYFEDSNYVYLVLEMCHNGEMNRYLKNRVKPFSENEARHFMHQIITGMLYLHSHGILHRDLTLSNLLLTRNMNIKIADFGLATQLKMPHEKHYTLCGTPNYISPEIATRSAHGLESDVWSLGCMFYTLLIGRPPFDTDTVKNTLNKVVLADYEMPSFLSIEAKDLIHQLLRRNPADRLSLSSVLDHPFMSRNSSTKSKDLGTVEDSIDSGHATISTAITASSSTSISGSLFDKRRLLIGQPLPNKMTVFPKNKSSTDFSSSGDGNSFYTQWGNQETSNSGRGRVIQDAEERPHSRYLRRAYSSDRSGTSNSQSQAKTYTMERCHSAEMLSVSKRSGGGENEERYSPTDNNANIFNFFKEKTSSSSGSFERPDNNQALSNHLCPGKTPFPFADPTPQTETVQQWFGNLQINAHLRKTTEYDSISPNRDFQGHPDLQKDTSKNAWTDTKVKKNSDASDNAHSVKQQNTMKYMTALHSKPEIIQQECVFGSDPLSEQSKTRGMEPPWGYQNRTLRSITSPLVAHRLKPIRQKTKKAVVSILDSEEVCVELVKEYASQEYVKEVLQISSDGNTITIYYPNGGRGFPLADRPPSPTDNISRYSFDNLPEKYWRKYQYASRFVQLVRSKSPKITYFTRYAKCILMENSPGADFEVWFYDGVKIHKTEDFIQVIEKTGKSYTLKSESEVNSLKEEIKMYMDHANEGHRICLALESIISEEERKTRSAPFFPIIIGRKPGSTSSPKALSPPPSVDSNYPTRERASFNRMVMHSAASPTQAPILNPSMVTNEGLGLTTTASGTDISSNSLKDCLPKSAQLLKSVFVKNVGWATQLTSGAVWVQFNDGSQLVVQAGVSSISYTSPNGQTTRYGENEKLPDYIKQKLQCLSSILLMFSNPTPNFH

With `CCN1CCN(Cc2ccc(C(=O)Nc3ccc(C)c(Oc4ccc5c(c4)CC(=O)N5)c3)cc2C(F)(F)F)CC1` the remaining binding was 100% (binding; competition with immobilised ligand; 1 µM).
With `Cc1cnc(Nc2ccc(C(=O)N3CCC(N4CCCC4)CC3)cc2)nc1-c1cc2ccccc2s1` the remaining binding was 14% (binding; competition with immobilised ligand; 1 µM).
The remaining binding of `COc1ncc2cc3ccccc3nc2c1C#N` is reported as 100% (cell-free assay; competition with immobilised ligand; 5 µM).
For `COc1cnc(Nc2cccc(S(N)(=O)=O)c2)nc1N1CCN(c2ccccc2)C(=O)C1`, the remaining binding was 96% (binding; competition with immobilised ligand; 1 µM).
For `CC(C)(O)c1cncc(-c2nc3ccc(F)cc3n2C2CC2)c1`, the remaining binding was 79% (cell-free assay; competition with immobilised ligand; 1 µM).
With `CN(CCCC(F)(F)F)c1nccc(-c2cnn3ncccc23)n1` the remaining binding was 100% (binding; 1 µM).
`CCC(=O)N[C@H]1CC[C@@H](C(=O)N(C)c2ccc(-c3nc4ccccc4o3)cc2)C1` has a remaining binding of 78% (cell-free assay; competition with immobilised ligand; 1 µM).
`O=C(NCC1CCOCC1)c1n[nH]cc1NC(=O)c1c(F)cccc1F` gave a remaining binding of 75% (binding; competition with immobilised ligand; 1 µM).
With `COc1cnc(Nc2cccc(S(N)(=O)=O)c2)nc1N1CCN(c2ccccc2)CC1` the remaining binding was 99% (binding; competition with immobilised ligand; 1 µM).
`CS(=O)(=O)N1CCCC(NC(=O)[C@H](CCC2CCCCC2)NC(=O)c2ccc(CNc3ncnc4c3nnn4-c3ccccc3)cc2)C1` (stereo partly shown) has a remaining binding of 82% (cell-free assay; competition with immobilised ligand; 0.1 µM).
With `CN(C)c1nccc(-c2cnc3ncccn23)n1` the remaining binding was 68% (binding; 1 µM).
With `Nc1ncc2c(n1)-c1c([nH]c3ccc(C#CC4CC4)cc13)CCCC2` the remaining binding was 87% (binding; competition with immobilised ligand; 1 µM).
With `CN(C)c1ncc(F)c(-c2cnn3ncccc23)n1` the remaining binding was 100% (binding; 1 µM).
`C[C@@H]1CN(c2ccc3ncc(-c4ccc5[nH]nc(C6CC6)c5c4)n3n2)C[C@H](C)O1` gave a remaining binding of 88% (binding; competition with immobilised ligand; 50 nM).
For `C[C@H]1CCN(c2nccc(-c3cnn4ncccc34)n2)C1`, the remaining binding was 99% (binding; 1 µM).
With `CN(C(=O)c1ccccc1)c1cc(N(C)c2ccc3c(c2)CCc2ccc(C(=O)NCCN4CCOCC4)cc2C3=O)ccc1F` the remaining binding was 93% (cell-free assay; competition with immobilised ligand; 1 µM).
`F[C@@H]1CCN(c2nccc(-c3cnn4ncccc34)n2)C1` has a remaining binding of 100% (binding; 1 µM).
For `Cc1cc(C)c(-n2ccn3nc(-c4cccnc4)cc23)cc1NC(=O)c1cc(C#N)cc(S(F)(F)(F)(F)F)c1`, the remaining binding was 64.1% (cell-free assay; competition with immobilised ligand; 0.1 µM).
For `O=C(NCCCN1CCOCC1)c1ccc(Nc2nccc(-c3cc4ccccc4s3)n2)cc1`, the remaining binding was 58% (binding; competition with immobilised ligand; 1 µM).
`O=C1CCc2cc(Nc3cc(OC4CCOCC4)c([N+](=O)[O-])cc3Cl)ccc2N1` gave a remaining binding of 86% (cell-free assay; competition with immobilised ligand; 1 µM).
The remaining binding of `CN(C)c1nccc(-c2cnn3ncccc23)n1` is reported as 96% (binding; 1 µM).
With `Cc1c[nH]c2nccc(Oc3c(F)cc(Nc4cc(Cl)nc(N)n4)cc3F)c12` the remaining binding was 82% (cell-free assay; competition with immobilised ligand; 0.1 µM).
The remaining binding of `N[C@H]1CCN(c2nccc(-c3cnn4ncccc34)n2)C1` is reported as 100% (binding; 1 µM).
For `CNC(=O)c1ccc(Nc2ncc(C(F)(F)F)c(NCc3nccnc3N(C)S(C)(=O)=O)n2)cc1`, the remaining binding was 79% (cell-free assay; competition with immobilised ligand; 0.1 µM).
For `O=C(NCCCN1CCOCC1)c1ccc(Nc2ncc(Cl)c(-c3ccc(Cl)s3)n2)cc1`, the remaining binding was 38% (binding; competition with immobilised ligand; 1 µM).
